Legend:
[1] = system: Chikungunya virus; test: Antiviral activity against Chikungunya virus 899 infected in African green monkey Vero A cells assessed as inhibition of viral RNA replication by RT-qPCR analysis; assay type: functional, organism-based; details: Chikungunya virus, 899, Vero
[2] = Selectivity index, ratio of CC50 for African green monkey Vero cells to EC50 for chikungunya virus infected in African green monkey Vero E6 cells; assay type: toxicity, Vero C1008; details: read-out: Ratio CC50/EC50
[3] = system: Chikungunya virus; test: Antiviral activity against Chikungunya virus infected in African green monkey Vero cells assessed as reduction in virus-induced cytopathic effect after 7 days by MTS assay; assay type: functional, organism-based; details: 168 h
[4] = Selectivity index, ratio of CC50 for African green monkey Vero A cells to EC50 for chikungunya virus 899 infected in African green monkey Vero A cells; assay type: toxicity; details: read-out: Ratio CC50/EC50
[5] = Lipophilicity, log P of the compound; assay type: physicochemical; details: octanol/water
[6] = Cytotoxicity against African green monkey Vero A cells by MTS assay; assay type: cell-based; details: chlorocebus aethiops
In short: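 Host-cell metabolism in Vero subtype A cells was measured by MTS read-out. CC50 is the concentration reducing host-cell metabolism by 50%. It was determined only for selected conjugates.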

[7] = Selectivity index, ratio of CC50 for African green monkey Vero E6 cells to EC50 for chikungunya virus infected in African green monkey Vero cells; assay type: toxicity, Vero C1008; details: read-out: Ratio CC50/EC50
[8] = system: Chikungunya virus; test: Antiviral activity against Chikungunya virus infected in African green monkey Vero E6 cells assessed as reduction in virus-induced cytopathic effect; assay type: functional, organism-based; details: Vero C1008
[9] = Aqueous solubility of the compound measured per 100 ml; assay type: physicochemical; details: buffer

Row | Structure (SMILES) | EC50 [1] [µM] | also measured
1 | Nc1nc(SCc2cc3cc(Br)ccc3oc2=O)c2nc(SCc3ccccc3)n([C@@H]3O[C@H](CO)[C@@H](O)[C@H]3O)c2n1 | > 152 | –
2 | C=C(C)[C@@]12OC3(c4ccccc4)O[C@@H]1[C@@H]1[C@@H]4O[C@]4(CO)[C@@H](O)[C@@]4(O)[C@@H](C=C(C)[C@@H]4O)[C@@]1(O3)[C@H](C)[C@@H]2OC(=O)C(C)CCCCCCCC (stereo partly specified) | – | selectivity ratio [2]: 71.7; EC50 [3]: 0.6 µM
3 | Cc1ccc2oc(=O)c(CSc3nc(N)nc4c3nc(SCc3cc5cc(C)ccc5oc3=O)n4[C@@H]3O[C@H](CO)[C@@H](O)[C@H]3O)cc2c1 | 40.9 | selectivity ratio [4]: 1.98; logP [5]: 3.22; CC50 [6]: 81.3 µM
4 | Nc1nc(SCc2cc3cc(Cl)ccc3oc2=O)c2nc(SCc3ccccc3)n([C@@H]3O[C@H](CO)[C@@H](O)[C@H]3O)c2n1 | > 163 | –
5 | Nc1nc(SCc2cc3ccccc3oc2=O)c2nc(SCc3cccc4ccccc34)n([C@@H]3O[C@H](CO)[C@@H](O)[C@H]3O)c2n1 | > 159 | –
6 | COc1ccc2oc(=O)c(CSc3nc(N)nc4c3nc(SCc3ccccc3)n4[C@@H]3O[C@H](CO)[C@@H](O)[C@H]3O)cc2c1 | > 164 | logP [5]: 2.78
7 | CSc1nc2c(SCc3cc4cc(C)ccc4oc3=O)nc(N)nc2n1[C@@H]1O[C@H](CO)[C@@H](O)[C@H]1O | > 194 | –
8 | Nc1nc2c(nc(SCc3ccccc3)n2[C@@H]2O[C@H](CO)[C@@H](O)[C@H]2O)c(=S)[nH]1 | > 237 | –
9 | Nc1nc(SCc2cc3ccccc3oc2=O)c2nc(SCc3ccccc3)n([C@@H]3O[C@H](CO)[C@@H](O)[C@H]3O)c2n1 | > 173 | –
10 | Nc1nc(SCc2cc3ccccc3oc2=O)c2nc(SCc3cc4ccccc4oc3=O)n([C@@H]3O[C@H](CO)[C@@H](O)[C@H]3O)c2n1 | > 154 | –
11 | Nc1nc2c(nc(SCc3cccc4ccccc34)n2[C@@H]2O[C@H](CO)[C@@H](O)[C@H]2O)c(=S)[nH]1 | > 212 | –
12 | CSCc1cc2ccccc2oc1=O | > 485 | –
13 | Nc1nc(SCc2cc3cc(F)ccc3oc2=O)c2nc(SCc3cc4cc(F)ccc4oc3=O)n([C@@H]3O[C@H](CO)[C@@H](O)[C@H]3O)c2n1 | > 146 | –
14 | COc1cccc2cc(CSc3nc(N)nc4c3nc(SCc3cc5cccc(OC)c5oc3=O)n4[C@@H]3O[C@H](CO)[C@@H](O)[C@H]3O)c(=O)oc12 | 10.3 | selectivity ratio [4]: 9.37; logP [5]: 2.97; CC50 [6]: 96.5 µM
15 | Nc1nc2c(nc(S)n2[C@@H]2O[C@H](CO)[C@@H](O)[C@H]2O)c(=S)[nH]1 | > 302 | logP [5]: -0.13
16 | Nc1nc(SCc2cc3cc(Br)ccc3oc2=O)c2nc(SCc3cc4cc(Br)ccc4oc3=O)n([C@@H]3O[C@H](CO)[C@@H](O)[C@H]3O)c2n1 | > 124 | –
17 | CSc1nc2c(SCc3cc4cc(Br)ccc4oc3=O)nc(N)nc2n1[C@@H]1O[C@H](CO)[C@@H](O)[C@H]1O | > 172 | –
18 | CSc1nc2c(SCc3cc4ccccc4oc3=O)nc(N)nc2n1[C@@H]1O[C@H](CO)[C@@H](O)[C@H]1O | > 198 | –
19 | CCN1C(=O)CCSC1c1cc2cc(Cc3ccc4oc(C5SCCC(=O)N5CC)cc4c3)ccc2o1 (stereo unspecified) | – | selectivity ratio [7]: 75; EC50 [8]: 1.9 µM
20 | COc1cccc2cc(CSc3nc(N)nc4c3nc(SC)n4[C@@H]3O[C@H](CO)[C@@H](O)[C@H]3O)c(=O)oc12 | > 188 | –
21 | COc1ccc2oc(=O)c(CSc3nc(N)nc4c3nc(SCc3cccc5ccccc35)n4[C@@H]3O[C@H](CO)[C@@H](O)[C@H]3O)cc2c1 | 13.9 | selectivity ratio [4]: > 16.3; logP [5]: 3.77; CC50 [6]: > 227 µM
22 | Nc1nc(SCc2cc3cc(Cl)ccc3oc2=O)c2nc(SCc3cc4cc(Cl)ccc4oc3=O)n([C@@H]3O[C@H](CO)[C@@H](O)[C@H]3O)c2n1 | > 140 | –
23 | CSc1nc2c(SCc3cc4cc(Cl)ccc4oc3=O)nc(N)nc2n1[C@@H]1O[C@H](CO)[C@@H](O)[C@H]1O | > 186 | –
24 | COc1ccc2oc(=O)c(CSc3nc(N)nc4c3nc(SCc3cc5cc(OC)ccc5oc3=O)n4[C@@H]3O[C@H](CO)[C@@H](O)[C@H]3O)cc2c1 | 9.9 | selectivity ratio [4]: > 21.7; logP [5]: 3.01; solubility [9]: 7.2 mg; CC50 [6]: > 212 µM

— ChEMBL document CHEMBL4400522, “Chikungunya virus inhibition by synthetic coumarin-guanosine conjugates” (Eur J Med Chem, 2019)
